# Hits are enriched below; roughly 3.5% of the tested compounds scored in any of these assays.
# RGS4 inh: human RGS4 inhibition. P49798. HEK293 M3R/RGS4 inducible, Fluo-4 calcium flux; active compounds read high; triggered by carbachol at its EC20. B-score at 10 µM. 310,000 compounds, 0.45% hits. AID 463165;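 active = B-score, a plate-corrected calcium signal, over three deviations above library mean, with baseline fluorescence within five deviations of library mean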;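 note: RGS4 expression induced by doxycycline in cells with stable M3 receptor; B-score is computed from the integrated fluorescence ratio over baseline after carbachol; higher B-score means a larger calcium signal and so more RGS4 inhibition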
# MrgX1 ag: activates human MrgX1 receptor signaling; B-score at 10 µM; 310,000 compounds, 0.44% hits; Q96LB2; MrgX1-HEK293 cells, Fluo-4 calcium fluorescence, agonist mode; active compounds read high;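 active = calcium response B-score plate-corrected fluorescence ratio at least 3 library SD, with starting fluorescence B-score inside 5 SD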
# Target sequence (Q96LB2 whole entry, looked up): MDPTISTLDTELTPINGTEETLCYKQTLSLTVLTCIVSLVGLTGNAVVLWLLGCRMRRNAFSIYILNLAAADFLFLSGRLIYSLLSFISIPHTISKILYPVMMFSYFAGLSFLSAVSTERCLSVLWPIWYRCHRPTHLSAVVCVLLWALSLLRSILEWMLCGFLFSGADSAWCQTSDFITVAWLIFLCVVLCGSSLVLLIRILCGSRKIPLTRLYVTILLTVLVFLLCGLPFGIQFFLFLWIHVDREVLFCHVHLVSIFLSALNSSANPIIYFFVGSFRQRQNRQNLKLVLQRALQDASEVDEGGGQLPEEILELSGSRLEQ
#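 Assay system: MrgX1-expressing HEK293 cells / Amount: fifteen thousand cells per well / Doses: test compound in the initial addition of three / Timing: cells plated overnight, dye loaded 0.5 h 37 °C, 0.5 h room temperature / Technique: kinetic calcium dye fluorescence, Fluo-4 NW / Control set: positive and negative controls per plate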
# MrgX1 antag: blocks BAM8-22 activation of human MrgX1 receptor; B-score at 10 µM; MRGX1-HEK293 calcium flux, Fluo-4, BAM8-22 antagonism; active compounds read low; 310,000 compounds, 1.3% hits;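 active = calcium-response B-score plate-corrected more than 3 library SD below zero, starting fluorescence within 5 deviations, no agonist response on first addition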;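 note: peak minus trough fluorescence over baseline after final BAM8-22 challenge near maximal dose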
# RGS4 pot: potentiators or activators of RGS4. B-score at 10 µM. 310,000 compounds, 0.92% hits. HEK293 M3R/inducible RGS4, carbachol calcium flux Fluo4; active compounds read low;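 active = B-score of the integrated calcium signal more than 4 SD below the library mean, with starting fluorescence not abnormally high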;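 note: negative B-score means reduced calcium response which marks RGS4 activation or potentiation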
#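 Also added: carbachol at ECmax as muscarinic agonist stimulus; Assay system: HEK293 cells with stable M3R and inducible RGS4; Timing: overnight RGS4 induction, 30 min dye load 37 °C, 20 min compound RT; Measured by: Fluo4-AM (2 µM) calcium-flux fluorescence, kinetic read.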
# MrgX1 PAM: allosterically activates human MrgX1 receptor signaling. 310,000 compounds, 0.63% hits. B-score at 10 µM. MrgX1-HEK293, Fluo-4 calcium flux, FDSS; active compounds read high. AID 588675;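 active = plate-corrected calcium response at least 3 library SD above typical, normal starting fluorescence, not activating the receptor alone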;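 note: compound read alongside a low EC10 to EC30 dose of BAM8-22 agonist; peak minus trough fluorescence over baseline measured at the second addition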
# Numbers without * were called inactive; i = inactive.
SMILES,RGS4 inh,MrgX1 ag,MrgX1 antag,RGS4 pot,MrgX1 PAM
CN(C)c1ncnc2sc(-c3ccccc3)cc12,i,i,-7.1*,i,i
O=C(NC1CCCCCC1)C1CCN(C(=O)c2cccc(Cl)c2)CC1,i,i,i,i,i
O=C(Cn1cc(C(F)(F)F)ccc1=O)Nc1cccc(S(=O)(=O)N2CCOCC2)c1,i,i,i,i,i
Cc1cc(C)cc(NC(=S)Nc2ccc(Cl)c(Cl)c2)c1,i,i,i,i,i
Nc1cc(OCC(F)(F)F)cc([N+](=O)[O-])c1,i,i,i,i,i
NC(=NCc1ccccc1)c1cccc([N+](=O)[O-])c1,i,i,i,i,i
O=C(CN1C(=O)NC2(CCCC2)C1=O)N1CCN(c2cccc(C(F)(F)F)c2)CC1,i,i,i,i,i
CCc1ccc2[nH]c3nc(N/N=C/c4ccc(O)cc4O)nnc3c2c1,i,i,i,i,i
CCOC(=O)c1ccc(NC(=O)c2cc3c(s2)CCC3)cc1,i,i,i,i,i
CCOc1c(Cl)cc(CNc2ccc(S(N)(=O)=O)cc2)cc1OC,i,i,i,i,i
CC1CCN(CCCCOc2ccc(Br)cc2)CC1,i,i,i,-7.4*,i
O=C(NCCCNC(=O)c1ccc(Cl)cc1Cl)c1cnccn1,i,i,i,i,i
CN(C)CCCN1c2ccccc2Sc2ccc(C(F)(F)F)cc21,i,i,i,-8.3*,i
NS(=O)(=O)c1ccc(CCNC(=O)CCC2COc3ccccc3O2)cc1 (stereo not given),i,i,i,i,i
Cc1ccc(O)c(C(=O)c2cc(C#N)c(=O)n(-c3nccs3)c2)c1,i,53*,i,i,i
Cc1cc(C(=O)COC(=O)CC2Sc3ccccc3NC2=O)c(C)n1-c1cccc(C(F)(F)F)c1 (stereo not given),i,i,i,-8.2*,i
CCCn1c(N)c(N(CCOC)C(=O)Cc2ccc(S(=O)(=O)N3CCOCC3)s2)c(=O)[nH]c1=O,i,i,i,i,i
CCNC(=S)Nc1ccc(Cl)c([N+](=O)[O-])c1,i,i,-5.8*,i,i
N/C(=N\OC(=O)c1ccc(Cl)c(Cl)c1)c1cccnc1,i,i,i,i,i
Cc1nc(S/C(=C/c2ccc(-c3cc(Cl)ccc3C)o2)C(=O)O)n[nH]1,i,i,-5*,i,i
CC(=O)Nc1ccc2c(c1)c1ccccc1n2C(C)=O,i,i,i,i,i
O=C(Nc1ccn([C@H]2CC[C@@H](CO)O2)c(=O)n1)c1ccccc1,i,i,i,i,i
NC(=O)C1CCN(C2=C(NS(=O)(=O)c3ccc(Cl)cc3)C(=O)c3ccccc3C2=O)CC1,i,i,i,i,9.9*
CCN(CC)S(=O)(=O)c1ccc(Nc2nc3ccccc3n3nnnc23)cc1,i,i,-6.8*,i,14*
c1ccc(CCNc2ncnc3nc[nH]c23)cc1,i,i,i,i,i
SMILES,RGS4 inh,MrgX1 ag,MrgX1 antag,RGS4 pot,MrgX1 PAM
CC1=CSC2=NC(=O)/C(=C\c3cccn3-c3ccccc3)C(=N)N12,i,i,i,i,8.8*
CCN(CC)CCN1c2ccccc2Sc2ccccc21,i,i,i,-7.1*,i
Cc1ccc(Nc2nc(N)c(C#N)c(CC#N)c2C#N)cc1,i,i,i,i,i
CCN1CCN(c2nn3c(=O)c4ccccc4nc3c3ccccc23)CC1,i,i,i,-8.6*,i
NNC(=S)Nc1cccc(-c2n[nH]c(=S)o2)c1,i,i,i,i,i
CC(C)N(C(=O)c1nn(C)c2c1CSc1ccccc1-2)C1CCCCC1,i,i,i,i,15*
